From ChEMBL document CHEMBL1135749, “Stereoselective synthesis and antiviral activity of D-2',3'-didehydro-2',3'-dideoxy-2'-fluoro-4'-thionucleosides” (J Med Chem, 2002)

What was measured:
Vero = experiment: Cytotoxicity against Vero cells; type: cell-based; conditions: Chlorocebus sabaeus
How it was run: (§1)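 Uninfected log-phase cells seeded on 10-fold serial drug dilutions: Vero at 5 × 10³, CEM at 2.5 × 10³, and PHA-stimulated PBM at 5 × 10⁴ cells/well. Incubated at 37 °C in 5% CO₂ for 3 days (Vero), 4 days (CEM) or 5 days (PBM). MTT added overnight, then solubilized and read at 570 nm. IC50 by the median effect method.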

CCRF-CEM = experiment: Cytotoxicity against CEM cells; type: cell-based; conditions: Homo sapiens; how it was run: as §1
[1] = In vitro cytotoxicity against human peripheral blood mononuclear (PBM) cells; type: cell-based; how it was run: as §1
[2] = Anti-viral activity against HIV-1 in human PBM cells; type: functional, cell-based; conditions: PBMC
How it was run: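 PHA-stimulated (2-3 days) human PBM cells from healthy seronegative donors, infected in bulk for 1 h with HIV-1 LAI (100 TCID50/1 × 10⁷ cells flask or 200 TCID50/6 × 10⁵ cells/well). Cells then placed on 10-fold serial compound dilutions in RPMI-1640 with IL-2, 5 days at 37 °C. Supernatant RT activity measured by ³H-TTP incorporation on poly(rA)·oligo(dT). EC50 obtained by the median effect method.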

[3] = biological target: Adenosine deaminase (Bos taurus) (UniProt P56658); experiment: Half life value of the compound
[4] = Antiviral activity against HIV-1xxBRU […] strain in human PBM cells; type: functional; conditions: PBMC
How it was run: (§2)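 Molecular infectious clones HIV-1 xxBru and HIV-1 M184Vpitt used in PHA-stimulated human PBM cells. Bulk 1 h infection at 100 TCID50/1 × 10⁷ cells (flask) or 200 TCID50/6 × 10⁵ cells/well. Cells then exposed to 10-fold serial compound dilutions for 5 days at 37 °C. Read-out was pelleted-virus RT activity with ³H-TTP. EC50 by the median effect method.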

[5] = Antiviral activity against (HIV-1M184V) mutant strain in human PBM cells; type: functional; conditions: PBMC; how it was run: as §2

SMILES | IC50 (Vero) [µM] | IC50 (CCRF-CEM) [µM] | IC50 [1] [µM] | EC50 [2] [µM] | half-life [3] [min] | EC90 [4] [µM] | EC90 [5] [µM]
Nc1nc(=O)n([C@@H]2S[C@H](CO)C=C2F)cc1F | > 100 | > 100 | > 100 | 11.6 |  |  | 
Nc1ncnc2c1ncn2[C@@H]1S[C@H](CO)C=C1F | > 100 | > 100 | > 100 | 8.1 | 33 |  | 
Nc1nc(F)nc2c1ncn2[C@@H]1S[C@H](CO)C=C1F | 7.6 | 1.1 | 1.5 | 1.2 |  |  | 
Nc1nc2c(ncn2[C@@H]2S[C@H](CO)C=C2F)c(=O)[nH]1 | > 100 | > 100 | > 100 | 80.5 |  |  | 
O=c1nc(O)ccn1[C@@H]1S[C@H](CO)C=C1F | > 100 | > 100 | > 100 | > 100 |  |  | 
Nc1ccn([C@@H]2S[C@H](CO)C=C2F)c(=O)n1 | > 100 | > 100 | > 100 | 1.3 |  | 5 | 125
Nc1ccn([C@@H]2CS[C@H](CO)O2)c(=O)n1 [LAMIVUDINE] |  |  |  |  |  | 0.08 | 535
O=c1[nH]cnc2c1ncn2[C@@H]1S[C@H](CO)C=C1F | > 100 | > 100 | > 100 | 43.6 |  |  | 
Nc1ncnc2c1ncn2[C@@H]1O[C@H](CO)C=C1F |  |  |  |  | 42 |  | 
Cc1cn([C@@H]2S[C@H](CO)C=C2F)c(=O)nc1O | 53 | > 100 | > 100 | 92.3 |  |  | 
Nc1ncnc2c1ncn2[C@@H]1O[C@H](CO)[C@@H](O)[C@H]1O [ADENOSINE] |  |  |  |  | 0.5 |  | 
Cc1cn([C@H]2C[C@H](N=[N+]=[N-])[C@@H](CO)O2)c(=O)[nH]c1=O [ZIDOVUDINE] |  |  | > 100 | 0.004 |  | 0.01 | 0.003
